Test results taken from ChEMBL document CHEMBL3526048, “In vitro metabolism of rivoglitazone, a novel peroxisome proliferator-activated receptor γ agonist, in rat, monkey, and human liver microsomes and freshly isolated hepatocytes” (Drug Metab Dispos, 2011).

Assays:
Cytochrome P450 3A5 = Cytochrome P450 3A5 (Homo sapiens, UniProt P20815); assay: Activity of human CYP3A5 expressed in microsomes isolated from baculovirus infected insect cell assessed as enzyme-mediated 3-(4-((6-methoxy-1-methyl-1H-benzo[d]imidazol-2-yl)methoxy)phenyl)-2-(methylthio)propanamide formation at 20 uM after 2 hrs by radio-HPLC/LC-MS/MS analysis in presence of NADPH-generating system/SAM; assay type: ADME
Cytochrome P450 3A5, sequence (P20815 whole entry): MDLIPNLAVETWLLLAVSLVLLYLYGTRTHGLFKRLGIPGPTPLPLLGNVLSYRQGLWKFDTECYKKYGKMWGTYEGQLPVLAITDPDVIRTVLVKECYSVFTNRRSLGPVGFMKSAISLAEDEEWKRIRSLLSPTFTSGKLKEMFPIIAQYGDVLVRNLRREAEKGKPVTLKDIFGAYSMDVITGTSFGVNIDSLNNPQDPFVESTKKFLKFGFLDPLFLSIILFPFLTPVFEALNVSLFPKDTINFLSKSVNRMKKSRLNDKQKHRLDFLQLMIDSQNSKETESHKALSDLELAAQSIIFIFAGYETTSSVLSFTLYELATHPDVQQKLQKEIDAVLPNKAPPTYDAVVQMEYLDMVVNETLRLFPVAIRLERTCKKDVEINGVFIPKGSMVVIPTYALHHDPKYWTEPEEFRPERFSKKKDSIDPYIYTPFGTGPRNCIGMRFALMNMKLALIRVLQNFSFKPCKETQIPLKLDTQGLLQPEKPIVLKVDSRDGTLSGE
In short: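 cDNA-expressed human CYP3A5 in baculovirus-insect-cell microsomes (1 mg/ml protein) was incubated with [¹⁴C]rivoglitazone (20 μM) in 50 mM potassium phosphate (pH 7.4) or 100 mM Tris-HCl (pH 7.5). NADPH-generating system: 2 mM NADP⁺, 20 mM glucose 6-phosphate, 2 units/ml G6PDH, 10 mM MgCl₂. Incubation ran 2 h at 37°C with shaking; insect-cell control supersomes served as control. Acetonitrile stop, supernatant concentrated, then radio-HPLC, LC-MS and LC-MS/MS.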

Cytochrome P450 3A4 = Cytochrome P450 3A4 (Homo sapiens, UniProt P08684); assay: Activity of human CYP3A4 expressed in microsomes isolated from baculovirus infected insect cell assessed as enzyme-mediated 3-(4-((6-methoxy-1-methyl-1H-benzo[d]imidazol-2-yl)methoxy)phenyl)-2-(methylsulfonyl)propanamide formation at 20 uM after 2 hrs by radio-HPLC/LC-MS/MS analysis in presence of NADPH-generating system/SAM; assay type: ADME
Cytochrome P450 3A4, sequence (P08684 whole entry): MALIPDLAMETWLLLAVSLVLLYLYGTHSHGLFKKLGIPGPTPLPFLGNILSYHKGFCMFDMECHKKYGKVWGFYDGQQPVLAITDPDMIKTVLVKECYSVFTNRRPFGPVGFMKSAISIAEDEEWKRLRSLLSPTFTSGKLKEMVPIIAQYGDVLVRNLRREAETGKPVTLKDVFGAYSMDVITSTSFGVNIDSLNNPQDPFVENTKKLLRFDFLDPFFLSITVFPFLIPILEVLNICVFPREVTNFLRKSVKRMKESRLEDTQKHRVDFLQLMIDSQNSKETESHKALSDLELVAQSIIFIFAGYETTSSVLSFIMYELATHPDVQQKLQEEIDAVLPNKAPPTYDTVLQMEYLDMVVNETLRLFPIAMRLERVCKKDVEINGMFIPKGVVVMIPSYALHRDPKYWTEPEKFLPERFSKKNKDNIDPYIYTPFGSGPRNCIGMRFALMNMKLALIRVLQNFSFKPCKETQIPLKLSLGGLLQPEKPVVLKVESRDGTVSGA

[1] = biological target: T1, UDP-glucuronosyltransferase 1A9 (Homo sapiens, UniProt O60656); assay: (§1) Activity of human UGT1A9 expressed in microsomes isolated from baculovirus infected insect cell assessed as enzyme-mediated (2S,3S,4S,5R,6R)-3,4,5-trihydroxy-6-(5-(4-((6-methoxy-1-methyl-1H-benzo[d]imidazol-2-yl)methoxy)benzyl)-2,4-dioxothiazolidin-3-yl)tetrahydro-2H-pyran-2-carboxylic acid formation at 20 uM after 4 hrs by radio-HPLC/LC-MS/MS analysis in presence of UDPGA; assay type: ADME
T1 sequence (O60656 whole entry): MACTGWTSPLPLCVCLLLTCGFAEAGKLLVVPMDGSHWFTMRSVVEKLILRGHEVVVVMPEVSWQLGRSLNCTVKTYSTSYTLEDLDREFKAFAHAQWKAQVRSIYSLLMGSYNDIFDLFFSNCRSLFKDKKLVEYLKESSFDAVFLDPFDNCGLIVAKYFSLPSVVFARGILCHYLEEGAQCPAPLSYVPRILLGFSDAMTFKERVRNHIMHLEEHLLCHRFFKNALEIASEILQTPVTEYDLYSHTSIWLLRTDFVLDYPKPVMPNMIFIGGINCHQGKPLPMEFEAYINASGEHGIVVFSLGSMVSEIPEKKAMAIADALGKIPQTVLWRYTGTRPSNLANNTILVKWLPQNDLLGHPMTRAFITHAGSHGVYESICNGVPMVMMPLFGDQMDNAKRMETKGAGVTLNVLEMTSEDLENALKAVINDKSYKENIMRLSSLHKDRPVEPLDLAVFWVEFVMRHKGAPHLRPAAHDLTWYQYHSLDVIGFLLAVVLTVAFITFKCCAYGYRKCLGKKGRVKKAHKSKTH

[2] = Drug metabolism in cynomolgus monkey liver microsomes assessed as formation of 2-mercapto-3-(4-((6-methoxy-1-methyl-1H-benzo[d]imidazol-2-yl)methoxy)phenyl)propanamide at 20 uM after 2 hrs by radio-HPLC/LC-MS/MS analysis in presence of NADPH-generating system and NADPH-generating system/SAM; assay type: ADME, Macaca fascicularis
Liver microsome [3] = assay: Drug metabolism in Sprague-Dawley rat liver microsomes assessed as formation of 2-mercapto-3-(4-((6-methoxy-1-methyl-1H-benzo[d]imidazol-2-yl)methoxy)phenyl)propanoic acid at 20 uM after 2 to 4 hrs by radio-HPLC/LC-MS/MS analysis in presence of UDPGA, UDPGA/SAM and NADPH-generating system; assay type: ADME
[4] = Drug metabolism in human hepatocytes assessed as formation of 3-(4-((6-methoxy-1-methyl-1H-benzo[d]imidazol-2-yl)methoxy)phenyl)-2-(methylsulfonyl)propanamide at 30 uM after 3 hrs by radio-HPLC/LC-MS/MS analysis in presence of NADPH-generating system/SAM; assay type: ADME, cell-based, Hepatocyte
[5] = Drug metabolism in rat hepatocytes assessed as formation of 2-((4-((2,4-dioxothiazolidin-5-yl)methyl)phenoxy)methyl)-1-methyl-1H-benzo[d]imidazol-6-yl hydrogen sulfate at 30 uM after 3 hrs by radio-HPLC/LC-MS/MS analysis; assay type: ADME, cell-based, Hepatocyte
[6] = Drug metabolism in monkey hepatocytes assessed as formation of 3-(4-((6-methoxy-1-methyl-1H-benzo[d]imidazol-2-yl)methoxy)phenyl)-2-(methylthio)propanoic acid at 30 uM after 3 hrs by radio-HPLC/LC-MS/MS analysis in presence of NADPH-generating system/SAM and UDPGA/SAM; details: cynomolgus monkey
[7] = Drug metabolism in human hepatocytes assessed as formation of 2-hydroxy-3-(4-((6-methoxy-1-methyl-1H-benzo[d]imidazol-2-yl)methoxy)phenyl)propanamide at 30 uM after 3 hrs by radio-HPLC/LC-MS/MS analysis in presence of NADPH-generating system and NADPH-generating system/SAM; assay type: ADME, cell-based, Hepatocyte
[8] = biological target: T2, UDP-glucuronosyltransferase 2B4 (Homo sapiens, UniProt P06133); assay: as §1, with “UGT2B4” for “UGT1A9”; assay type: ADME
T2 sequence (P06133 whole entry): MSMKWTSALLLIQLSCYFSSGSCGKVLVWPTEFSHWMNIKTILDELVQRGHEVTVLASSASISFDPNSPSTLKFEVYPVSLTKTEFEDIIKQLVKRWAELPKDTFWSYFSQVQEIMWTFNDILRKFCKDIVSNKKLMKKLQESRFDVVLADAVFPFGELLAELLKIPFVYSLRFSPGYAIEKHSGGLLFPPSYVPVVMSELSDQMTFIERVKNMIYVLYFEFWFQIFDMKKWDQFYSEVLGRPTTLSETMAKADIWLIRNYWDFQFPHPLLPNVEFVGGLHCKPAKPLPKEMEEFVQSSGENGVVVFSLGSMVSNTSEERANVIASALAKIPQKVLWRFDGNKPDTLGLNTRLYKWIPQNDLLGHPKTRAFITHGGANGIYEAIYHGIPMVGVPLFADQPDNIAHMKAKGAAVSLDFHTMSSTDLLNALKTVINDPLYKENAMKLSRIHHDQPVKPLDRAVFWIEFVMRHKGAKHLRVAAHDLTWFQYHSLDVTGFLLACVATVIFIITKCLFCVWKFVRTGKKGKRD

Liver microsome [9] = assay: Drug metabolism in Sprague-Dawley rat liver microsomes assessed as formation of 2-hydroxy-3-(4-((6-methoxy-1-methyl-1H-benzo[d]imidazol-2-yl)methoxy)phenyl)propanamide at 20 uM after 2 hrs by radio-HPLC/LC-MS/MS analysis in presence of NADPH-generating system and NADPH-generating system/SAM; assay type: ADME
Cytochrome P450 2C9 = Cytochrome P450 2C9 (Homo sapiens, UniProt P11712); assay: Activity of human CYP2C9 expressed in microsomes isolated from baculovirus infected insect cell assessed as enzyme-mediated 3-(4-((6-methoxy-1-methyl-1H-benzo[d]imidazol-2-yl)methoxy)phenyl)-2-(methylsulfinyl)propanamide formation at 20 uM after 2 hrs by radio-HPLC/LC-MS/MS analysis in presence of NADPH-generating system/SAM; assay type: ADME
Cytochrome P450 2C9, sequence (P11712 whole entry): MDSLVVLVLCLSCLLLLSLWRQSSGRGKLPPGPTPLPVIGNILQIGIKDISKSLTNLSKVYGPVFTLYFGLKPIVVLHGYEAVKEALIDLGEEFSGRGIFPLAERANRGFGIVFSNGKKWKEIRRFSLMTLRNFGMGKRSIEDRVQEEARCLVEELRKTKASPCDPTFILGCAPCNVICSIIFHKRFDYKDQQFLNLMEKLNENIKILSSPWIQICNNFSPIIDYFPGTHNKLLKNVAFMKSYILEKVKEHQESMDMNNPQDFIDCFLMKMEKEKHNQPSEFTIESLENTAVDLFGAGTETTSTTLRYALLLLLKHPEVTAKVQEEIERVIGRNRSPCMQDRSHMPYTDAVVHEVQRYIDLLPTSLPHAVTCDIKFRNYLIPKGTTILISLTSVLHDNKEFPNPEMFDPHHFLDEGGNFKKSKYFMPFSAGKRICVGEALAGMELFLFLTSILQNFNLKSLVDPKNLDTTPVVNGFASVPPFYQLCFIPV

[10] = Drug metabolism in monkey hepatocytes assessed as formation of 2-mercapto-3-(4-((6-methoxy-1-methyl-1H-benzo[d]imidazol-2-yl)methoxy)phenyl)propanamide at 30 uM after 3 hrs by radio-HPLC/LC-MS/MS analysis in presence of NADPH-generating system and NADPH-generating system/SAM; details: cynomolgus monkey

Measured: Drug metabolism

COc1ccc2nc(COc3ccc(C[14CH]4SC(=O)NC4=O)cc3)n(C)c2c1.Cl (racemic)
metabolite_detected: [2] | Liver microsome [3] | [4] | [5] | Liver microsome [9]
metabolite_not_detected: all other assays above
